Assay results from paper PMC7919753 (ACS chemical biology, 2020).
“And” between values parts separate entries of the source, which are not always exact repeats. Equal values may be shown once. Read-outs that look alike come from different tables or passages of the source.

Experiments:
GBM43 spheroids [1] = experiment: 3-D spheroid viability assay, GBM43; format: cell-based, human; settings: for activity in spheroids (in words): concentration-dependent
GBM10 spheroids = experiment: 3-D spheroid viability assay, GBM10; format: cell-based, human; settings: for activity in spheroids (in words): concentration-dependent
RACK1 [2] = molecular target: T1, RACK1 (Homo sapiens, UniProt P63244); experiment: Cellular thermal shift assay; format: binding; settings: GBM43 cells, concentration-dependent, 6 h treatment, heated to 45 °C, vs DMSO
How it was run: (§1)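 GBM43 cells were exposed to varying concentrations of test compound, then heated to 45 °C. Protein remaining soluble was detected with target-specific antibodies. GAPDH was probed as a control for non-specific binding.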

GBM43 spheroids [3] = settings: read-out: IC50 (cell viability); GBM43, standard-of-care comparison; cited from earlier work
SJ-GBM2 spheroids = experiment: 3-D spheroid viability assay, SJ-GBM2; format: cell-based, human; settings: for activity in spheroids (in words): concentration-dependent
CD34+ progenitor cells = experiment: Colony-forming unit; format: cell-based, human; settings: colony formation assay, up to 100 μM, day 14
How it was run: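 Purified human umbilical cord blood CD34+ cells were incubated with test compound. They were plated with compound at 2 × 10³ cells per 35 mm dish in MethoCult H4434. Clonogenic progenitor colonies were counted by light microscopy on day 14 after exposure. IC50 came from dose-response curves.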

astrocytes = experiment: Astrocyte monolayer cell proliferation assay; format: cell-based, human; settings: 2-D monolayer assay, up to 100 μM, 3 days
How it was run: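 Primary human fetal astrocytes were seeded at 8 × 10³/well in DMEM with 10% FBS and 1% penicillin/streptomycin. They were incubated 3 days with DMSO or test compound. MTS reagent was then added and incubated 1 h at 37 °C, and absorbance was read at 490 nm. Run in triplicate.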

Pa02C = experiment: PDAC 3-D spheroid model, Pa02C; format: cell-based, human; settings: Pa02C PDAC spheroids, concentration-dependent
How it was run: (§2)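 TdTomato-transduced PDAC cells, kept under 10 passages, were seeded at 1,000 cells/well in ultralow-adherence plates. Medium held 3% reduced-growth-factor Matrigel and 5% FBS. Spheroids were treated on days 4 and 8, and red fluorescence was read on day 12. Percent viability was taken versus media control (mean ± s.d., n = 3). Relative IC50 came from a four-parameter logistic fit by non-linear least squares.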

Panc10.05 (Pa16C) = experiment: PDAC 3-D spheroid model, Panc10.05; format: cell-based; settings: Homo sapiens, Panc1005, read-out: IC50 (cell viability)
How it was run: as §2

Panc198 (Pa20C) = experiment: PDAC 3-D spheroid model, Panc198; format: cell-based, human; settings: Panc198 PDAC spheroids, concentration-dependent
How it was run: as §2

[4] = system: brain microvascular endothelial cells (BMECs); experiment: Matrigel-based tube formation assay; settings: Endothelial cell, 8 h, read-out: IC50 (tube formation)
How it was run: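 Primary brain microvascular endothelial cells, 15,000 per well in EGM-2, were seeded on Matrigel pre-solidified 20 min at 37 °C. Test compound was added in DMSO. Tubes were observed every 2 h by brightfield and imaged at 8 h. Total tubule length from six images per treatment was normalised to DMSO. Treatments were compared to DMSO by one-way ANOVA with Dunnett's test.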

[5] = system: brain microvascular endothelial cells (BMECs); experiment: Effect on brain microvascular endothelial cells, 48 h exposure; format: cell-based; settings: Endothelial cell, read-out: IC50 (effect on BMECs)
[6] = Stability in buffer by HPLC; format: physicochemical
GAPDH = GAPDH (Homo sapiens, UniProt P04406); experiment: Cellular thermal shift assay; format: binding; settings: GBM43 cells, concentration-dependent, heated to 45 °C
Chain of GAPDH (P04406 whole entry): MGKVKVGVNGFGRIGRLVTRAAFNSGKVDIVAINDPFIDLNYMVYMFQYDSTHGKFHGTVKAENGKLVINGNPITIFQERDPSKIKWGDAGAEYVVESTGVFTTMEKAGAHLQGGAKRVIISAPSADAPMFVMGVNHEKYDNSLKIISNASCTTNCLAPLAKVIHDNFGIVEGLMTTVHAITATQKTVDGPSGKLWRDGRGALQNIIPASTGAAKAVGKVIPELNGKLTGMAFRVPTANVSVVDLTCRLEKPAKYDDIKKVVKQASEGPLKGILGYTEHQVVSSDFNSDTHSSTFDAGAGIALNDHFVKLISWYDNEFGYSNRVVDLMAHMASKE
How it was run: as §1

RACK1 [7] = molecular target: T1, RACK1; experiment: Thermal proteome profiling in GBM43 cells; format: binding; settings: 10 μM, six temperatures 37-60 °C, cutoff ΔTm ≥ 3 °C
How it was run: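 GBM43 cells in PBS with protease inhibitors were treated 1 h at 37 °C with 10 µM test compound or DMSO. Fractions of 5 × 10⁶ cells were heated 3 min at 37, 40, 45, 50, 55 or 60 °C, then freeze-thaw lysed and spun at 100,000 × g. Soluble proteins were trypsin-digested and quantified by label-free LC-MS/MS. iBAQ-based melting curves gave ΔTm (treatment − vehicle), with a ≥3.0 cutoff.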

SMILES: COc1cc2c(cc1NC(=O)C1CCC(=O)N1)oc1ccccc12 (stereo not shown) [Compound 24, N-(2-Methoxydibenzo[b,d]furan-3-yl)-5-oxopyrrolidine-2-carboxamide]
- activity in spheroids (in words) (GBM43 spheroids [1]; GBM43 spheroids): loss of activity
- activity in spheroids (in words) (GBM10 spheroids): loss of activity

SMILES: O=NN(CCCl)C(=O)NC1CCCCC1 [CCNU, lomustine, reference compound]
- inhibition of cell viability (GBM43 spheroids [1]; GBM43 spheroids, at 100 μM): about 50%
- inhibition of cell viability (GBM10 spheroids; at 100 μM): about 50%

SMILES: COc1cc2c(cc1NC(=O)C1CCCN1S(=O)(=O)c1ccc(C)cc1)oc1ccccc12 (stereo not shown) [Compound 22, N-(2-Methoxydibenzo[b,d]furan-3-yl)-1-tosylpyrrolidine-2-carboxamide]
- activity in spheroids (in words) (GBM43 spheroids [1]; GBM43 spheroids): loss of activity
- activity in spheroids (in words) (GBM10 spheroids): loss of activity
- RACK1 abundance after heating (CETSA) (RACK1 [2]): did not affect protein abundance

SMILES: COc1cc2c(cc1NC(=O)C1CCC(=O)N1Cc1ccc(C)cc1)oc1ccccc12 (stereo not shown) [Compound 23, N-(2-Methoxydibenzo[b,d]furan-3-yl)-1-(4-methylbenzyl)-5-oxopyrrolidine-2-carboxamide]
- activity in spheroids (in words) (GBM43 spheroids [1]; GBM43 spheroids): loss of activity
- activity in spheroids (in words) (GBM10 spheroids): loss of activity

SMILES: Cn1nnc2c(C(N)=O)ncn2c1=O [temozolomide]
- IC50 (GBM43 spheroids [3]): 244 µM and ~250 µM

SMILES: COc1cc2c(cc1NC(=O)C1CCC(=O)N1S(=O)(=O)c1ccc(C)cc1)oc1ccc(Cl)cc12 (stereo not shown) [Compound 26, N-(8-Chloro-2-methoxydibenzo[b,d]furan-3-yl)-5-oxo-1-tosylpyrrolidine-2-carboxamide]
- activity in spheroids (in words) (GBM43 spheroids [1]; GBM43 spheroids): no activity
- activity in spheroids (in words) (GBM10 spheroids): no activity
- activity in spheroids (in words) (SJ-GBM2 spheroids): no activity

SMILES: COc1cc2c(cc1NC(=O)C1CCC(=O)N1S(=O)(=O)c1ccc(C)cc1)oc1cc(Cl)ccc12 (stereo not shown) [Compound 27, N-(7-Chloro-2-methoxydibenzo[b,d]furan-3-yl)-5-oxo-1-tosylpyrrolidine-2-carboxamide]
- activity in spheroids (in words) (GBM43 spheroids [1]; GBM43 spheroids): no activity
- activity in spheroids (in words) (GBM10 spheroids): no activity
- activity in spheroids (in words) (SJ-GBM2 spheroids): no activity

SMILES: COc1cc2c(cc1NC(=O)C1CCC(=O)N1S(=O)(=O)c1ccc(C)cc1)oc1ccccc12 (stereo not shown) [Compound 1, N-(2-Methoxydibenzo[b,d]furan-3-yl)-5-oxo-1-tosylpyrrolidine-2-carboxamide]
- inhibition of cell viability (GBM43 spheroids [1]; GBM43 spheroids, single concentration 25 μM): 90%
- IC50 (GBM43 spheroids [1]; Homo sapiens, 120 h, read-out: IC50 (cell viability)): 3.7 ± 0.1 µM
- effect on cell viability of CD34+ cells (CD34+ progenitor cells): no effect
- effect on cell viability of astrocytes (astrocytes): no effect
- activity in spheroid model (Pa02C): no activity
- IC50 (Panc10.05 (Pa16C)): 26 ± 5.9 µM
- activity in spheroid model (Panc198 (Pa20C)): no activity
- IC50 [4]: ~0.1 µM
- IC50 [5]: 3.5 µM
- stability following incubation in buffer [6]: stable
- GAPDH abundance after heating (CETSA) (GAPDH): no difference in protein abundance
- thermal shift of RACK1 (ΔTm) (RACK1 [7]): significant thermal shift

SMILES: COc1cc2c(cc1NC(=O)C1CCC(=O)N1S(=O)(=O)c1ccc(C(F)(F)F)cc1)oc1ccccc12 (stereo not shown) [Compound 25, N-(2-Methoxydibenzo[b,d]furan-3-yl)-5-oxo-1-((4-(trifluoromethyl)phenyl)sulfonyl)pyrrolidine-2-carboxamide]
- fold decrease in IC50 compared to 1 (GBM43 spheroids [1]; GBM43 spheroids): ~10 fold
- fold decrease in IC50 compared to 1 (GBM10 spheroids): ~10 fold
- fold decrease in IC50 compared to 1 (SJ-GBM2 spheroids): ~10 fold
